Experimental data as given in paper PMC4944842 (Molecular cancer therapeutics, 2010).

Assays:
CHK2 = CHK2 (Homo sapiens, UniProt O96017); assay: Kinase profiling at 10 µmol/L; type: biochemical; settings: read-out: activity remaining
How it was run: (§1)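 Millipore profiling covered 50 human kinases. Test compound was tested at 10 µmol/L, with ATP at the Km of each enzyme. Readout was % kinase activity remaining.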

[1] = test system: PC3 human prostate cancer cells; assay: 96-hour SRB antiproliferative assay; type: cell-based; settings: read-out: GI50 for growth inhibition (mean±SD)
How it was run: (§2)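 Cells attached for 36 h before treatment so they were in exponential growth. Test compound came from a 10 mM DMSO stock. Growth was measured by sulforhodamine B staining after 96 h of exposure. GI50 was derived by a previously published method and reported as mean ± SD of 3–5 independent experiments.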

[2] = Pharmacokinetics after single dose of 25 mg/kg; type: in vivo, mice
How it was run: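 Mice bearing HCT116 xenografts received a single 25 mg/kg dose i.v., i.p. or p.o. Plasma and tumor were sampled over time, 3–5 mice per time point. Drug was extracted with methanol and quantified by LC-MS on a Synergi-Polar RP column (0.1% formic acid/methanol gradient, 0.6 ml/min, 12 min). Data are mean ± SE.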

[3] = test system: PTEN-null U87MG human glioblastoma xenografts; assay: Antitumor activity in human tumor xenograft; type: in vivo, mice; settings: 25 mg/kg i.p. × 5 of 7 days
How it was run: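 U87MG cells (2 × 10⁶) were injected s.c. into the right flank of 6–8-week-old female […] mice. Mice were randomized at ~100 mm³ mean tumor volume and given test compound i.p. or vehicle (10% DMSO, 5% Tween 20, 85% saline). Body weight and caliper tumor diameters were recorded three times weekly. Volume = 4/3π[(d1+d2)/4]³; tumors were excised and weighed at study end.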

PKA = PKA (Homo sapiens, UniProt P17612); assay: Kinase enzyme assay; type: biochemical; settings: read-out: activity remaining
[4] = test system: panel of kinases representative of the human protein kinome; assay: Kinase profiling at 10 µmol/L against panel of kinases; type: biochemical; settings: ATP at Km
How it was run: as §1

Rock-II = Rock-II (Homo sapiens, UniProt O75116); assay: Kinase profiling at 10 µmol/L; type: biochemical; settings: read-out: activity remaining
Sequence of Rock-II (O75116 whole entry): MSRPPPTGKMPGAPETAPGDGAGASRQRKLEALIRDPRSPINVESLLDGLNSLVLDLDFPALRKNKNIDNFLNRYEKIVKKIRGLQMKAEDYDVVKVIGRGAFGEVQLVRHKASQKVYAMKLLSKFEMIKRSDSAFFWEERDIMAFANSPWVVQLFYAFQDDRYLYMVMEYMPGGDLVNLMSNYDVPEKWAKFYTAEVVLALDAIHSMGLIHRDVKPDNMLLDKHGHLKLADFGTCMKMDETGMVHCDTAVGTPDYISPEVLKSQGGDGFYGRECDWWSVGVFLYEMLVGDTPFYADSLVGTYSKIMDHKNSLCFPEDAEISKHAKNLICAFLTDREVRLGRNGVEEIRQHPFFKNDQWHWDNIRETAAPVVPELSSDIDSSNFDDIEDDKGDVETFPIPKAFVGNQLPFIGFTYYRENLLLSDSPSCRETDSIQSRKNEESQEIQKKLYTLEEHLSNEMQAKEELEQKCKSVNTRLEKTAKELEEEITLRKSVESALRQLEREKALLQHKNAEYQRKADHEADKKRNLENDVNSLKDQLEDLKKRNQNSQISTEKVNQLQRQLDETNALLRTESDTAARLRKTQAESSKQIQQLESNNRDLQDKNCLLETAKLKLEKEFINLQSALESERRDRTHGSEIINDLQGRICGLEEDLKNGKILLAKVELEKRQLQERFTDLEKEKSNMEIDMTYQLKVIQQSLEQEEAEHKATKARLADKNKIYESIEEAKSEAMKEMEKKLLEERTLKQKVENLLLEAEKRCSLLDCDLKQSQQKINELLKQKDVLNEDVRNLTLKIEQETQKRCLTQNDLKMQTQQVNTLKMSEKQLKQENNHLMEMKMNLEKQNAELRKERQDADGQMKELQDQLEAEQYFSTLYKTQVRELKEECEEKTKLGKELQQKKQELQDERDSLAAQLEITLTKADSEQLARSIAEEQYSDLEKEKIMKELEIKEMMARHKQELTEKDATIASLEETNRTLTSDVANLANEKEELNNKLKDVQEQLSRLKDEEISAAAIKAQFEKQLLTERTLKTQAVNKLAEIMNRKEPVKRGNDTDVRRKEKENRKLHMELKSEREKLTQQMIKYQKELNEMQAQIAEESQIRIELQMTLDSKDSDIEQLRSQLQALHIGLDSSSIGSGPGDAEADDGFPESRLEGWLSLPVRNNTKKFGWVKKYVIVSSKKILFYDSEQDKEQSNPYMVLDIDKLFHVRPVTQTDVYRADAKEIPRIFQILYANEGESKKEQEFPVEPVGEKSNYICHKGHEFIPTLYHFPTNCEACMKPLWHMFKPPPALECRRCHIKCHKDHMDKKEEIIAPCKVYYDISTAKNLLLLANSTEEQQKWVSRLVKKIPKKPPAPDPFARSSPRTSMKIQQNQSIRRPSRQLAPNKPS
How it was run: as §1

p70S6K = p70S6K (Homo sapiens, UniProt P23443); assay: Kinase enzyme assay; type: biochemical; settings: read-out: activity remaining
Sequence of p70S6K (P23443 whole entry): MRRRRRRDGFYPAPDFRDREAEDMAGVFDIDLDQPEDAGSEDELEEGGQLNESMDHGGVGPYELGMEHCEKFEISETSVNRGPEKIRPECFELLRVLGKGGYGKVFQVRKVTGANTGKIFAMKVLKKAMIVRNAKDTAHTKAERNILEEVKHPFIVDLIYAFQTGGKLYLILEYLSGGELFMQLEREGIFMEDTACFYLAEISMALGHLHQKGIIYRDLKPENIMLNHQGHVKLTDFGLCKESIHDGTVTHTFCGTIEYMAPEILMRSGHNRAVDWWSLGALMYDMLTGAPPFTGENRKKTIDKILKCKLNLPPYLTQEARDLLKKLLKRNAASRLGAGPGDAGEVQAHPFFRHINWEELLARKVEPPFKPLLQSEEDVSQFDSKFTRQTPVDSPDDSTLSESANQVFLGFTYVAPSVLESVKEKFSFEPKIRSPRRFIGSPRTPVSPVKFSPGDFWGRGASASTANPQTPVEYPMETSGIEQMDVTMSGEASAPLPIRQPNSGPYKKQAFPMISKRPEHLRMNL
How it was run: as §1

[5] = test system: PC3 and LNCaP prostate cancer cell lines, HCT116 colorectal cancer cells and MCF7 human breast cancer cells; type: cell-based; settings: one hour exposure, 3 or 10 µM
How it was run: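 PC3, LNCaP, HCT116 and MCF7 cells were exposed for 1 h to 3 or 10 µM test compound. Controls were DMSO and LY294002 (30 µM, 1 h). Lysates were run on 10% Tris-glycine gels, transferred to PVDF and blocked in 5% milk/Tris-NaCl-Tween. Primary antibodies were applied overnight at 4 °C, then HRP secondaries for 1 h, with ECL detection. GAPDH served as loading control.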

[6] = test system: U87MG human glioblastoma cells; assay: 96-hour SRB antiproliferative assay; type: cell-based; settings: U-87 MG, read-out: GI50 for growth inhibition (mean±SD)
How it was run: as §2

[7] = test system: PTEN-null U87MG human glioblastoma cells; assay: Flow cytometry cell cycle analysis; type: cell-based
[8] = test system: U87MG human glioblastoma cells; assay: Immunoblotting of AKT biomarkers and cell cycle proteins; type: cell-based
How it was run: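 U87MG cells were exposed for 1 h to increasing test-compound concentrations, or to one fixed concentration sampled at intervals up to 48 h. Controls were DMSO and LY294002 (30 µM, 1 h). Phospho and total AKT, GSK3β, PRAS40, FOXO1/3a, S6RP, cyclin D1, p21 and p27 were immunoblotted (10% Tris-glycine gels, PVDF, overnight 4 °C primaries, ECL). GAPDH served as loading control.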

[9] = test system: HER2-positive, PIK3CA-mutant BT474 human breast cancer xenografts; assay: Antitumor activity in human tumor xenograft; type: in vivo, mice; settings: 40 mg/kg bid × 5 of 7 days
How it was run: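 BT474 cells (5 × 10⁶) in medium mixed 1:1 with matrigel were implanted into mammary fat pads of female mice. Estradiol pellets (0.025 mg, 90-day release) had been placed s.c. 3 days earlier. Mice were randomized at ~100 mm³ mean tumor volume. Dosing was 40 mg/kg i.p. twice daily for 5 days versus vehicle (10% DMSO, 5% Tween 20, 85% saline). Tumors (calipers) and body weight were measured thrice weekly.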

[10] = test system: U87MG human glioblastoma xenografts; assay: Pharmacodynamic AKT biomarker immunoblotting in tumor xenografts; type: in vivo, mice; settings: 50 mg/kg i.p. × 4 days
How it was run: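 Mice bearing s.c. U87MG xenografts received 50 mg/kg i.p. daily for 4 days. Tumors were harvested 2 and 6 h after the last dose; protein was measured by Bradford and tumors were immunoblotted. Each phosphoprotein/total protein ratio was normalized to GAPDH and expressed relative to vehicle controls (=1.0). Data are mean ± SE of 3–5 determinations.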

[11] = test system: LNCaP human prostate cancer cells; assay: 96-hour SRB antiproliferative assay; type: cell-based; settings: read-out: GI50 for growth inhibition (mean±SD)
How it was run: as §2

Sequence of CHK2 (O96017 whole entry): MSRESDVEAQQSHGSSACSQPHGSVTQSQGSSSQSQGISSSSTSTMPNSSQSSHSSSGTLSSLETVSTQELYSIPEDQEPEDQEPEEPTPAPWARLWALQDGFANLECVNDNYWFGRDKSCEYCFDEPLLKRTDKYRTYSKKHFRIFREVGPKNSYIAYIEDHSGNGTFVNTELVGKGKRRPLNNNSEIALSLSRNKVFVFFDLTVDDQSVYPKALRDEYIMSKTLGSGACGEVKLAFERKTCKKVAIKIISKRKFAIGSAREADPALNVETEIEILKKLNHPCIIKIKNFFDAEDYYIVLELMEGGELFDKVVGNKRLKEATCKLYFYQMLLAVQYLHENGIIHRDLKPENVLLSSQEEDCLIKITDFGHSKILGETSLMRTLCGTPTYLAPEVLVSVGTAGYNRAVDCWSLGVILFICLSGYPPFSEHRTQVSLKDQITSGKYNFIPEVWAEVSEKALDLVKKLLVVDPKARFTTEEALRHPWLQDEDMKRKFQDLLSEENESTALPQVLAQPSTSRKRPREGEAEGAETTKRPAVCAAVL

`NC1(Cc2ccc(Cl)cc2)CCN(c2ncnc3[nH]ccc23)CC1` [CCT128930, 4-(4-chlorobenzyl)-1-(7H-pyrrolo[2,3-d]pyrimidin-4-yl)piperidin-4-amine] showed a remaining activity at 10 µM (CHK2) of under 25%, a GI50 [1] of 1900 nM and a peak tumor concentration ([2]; 25 mg/kg i.p., HCT116 human colon tumor xenograft) of 8 µM. The “AUC0-∞ tumor” value ([2]; 25 mg/kg i.p., HCT116 tumor xenograft) was 25.8 µMh, the “administered dose recovered unaltered in urine” value ([2]; 25 mg/kg i.p., after 24 hours (data not shown)) was 0.23% and the “AUC0-∞ plasma” value ([2]; 25 mg/kg i.p., mice) was 1.3 µMh. The “AUC0-∞ plasma” value ([2]; 25 mg/kg i.v., mice) was 4.6 µMh, the “peak concentration in plasma” value ([2]; 25 mg/kg i.v., mice) was 6.4 µM and the peak plasma concentration ([2]; 25 mg/kg p.o., mice) was 0.43 µM. The weight loss [3] was “no weight loss”, the remaining activity at 10 µM (PKA) was under 25% and the “cross-reactivity with 47 other kinases” value [4] was “minimal cross-reactivity”. The remaining activity at 10 µM (Rock-II) was under 25%, the remaining activity at 10 µM (p70S6K) was under 25% and the “pSer473 AKT” value [5] was “induction”. The “pSer9 GSK3β” value ([5]; all four cell lines) was “Decreased phosphorylation”, the “pSer240/244 S6RP” value ([5]; all four cell lines) was “decreased” and the GI50 [6] was 6300 nM. The G2/M cells ([7]; 1 × GI50, 24 hours, DMSO control 16.7%) was 18.9%, the S phase cells ([7]; 1 × GI50, 24 hours, DMSO control 32.3%) was 13.2% and the G0/G1 phase cells ([7]; 1 × GI50, 24 hours, DMSO control 46.4%) was 63.2%. The G2/M phase cells ([7]; 3 × GI50 (18.9µM), 24 hours, DMSO control 17.8%) was 30.5%, the S phase cells ([7]; 3 × GI50 (18.9µM), 24 hours, DMSO control 36.6%) was 2.0% and the G0/G1 phase cells ([7]; 3 × GI50 (18.9µM), 24 hours, DMSO control 43.6%) was 64.8%. For the same molecule, the “cyclin D1 over time” value ([8]; 18.9 μM) was “decreased after 8 hours”, the “pSer473 AKT over time” value ([8]; 18.9 μM (3× GI50), after 30 minutes, sustained for 48 hours) was “increase in phosphorylation” and the “pThr32 FOXO3a phosphorylation” value ([8]; 18.9 μM, after one hour exposure) was “marked decrease”. The “pSer235/236 S6RP signal over time” value ([8]; 18.9 μM, decrease at 30 minutes) was “complete loss after 2 hours”, the “pSer240/244 S6RP signal over time” value ([8]; 18.9 μM, decreased from 4 hours) was “abolished after 8 hours” and the “pSer9 GSK3β phosphorylation over time” value ([8]; 18.9 μM, from 30 minutes, sustained at least 24 hours, recovery at 48 hours) was “rapid and profound loss”. The “pThr246 PRAS40 over time” value ([8]; 18.9 μM, from 30 minutes, sustained throughout 48 hours) was “marked loss in phosphorylation”, the “CDK inhibitor p27 over time” value ([8]; 18.9 μM, from 2 hours) was “induction” and the “exposure sufficient to markedly inhibit phosphorylation of GSK3β, S6RP, FOXO1 and PRAS40” value ([8]; 1 hour) was 5 to 10 µM. For the same molecule, the “concentration decreasing cyclin D1 expression” value ([8]; 1 h treatment) was at least 40 µM, the “concentration inhibiting direct substrates of AKT (Ser9 GSK3β, pThr246 PRAS40 and pT24 FOXO1/p32 FOXO3a)” value ([8]; 1 h treatment) was at least 5 μM and the “concentration inhibiting downstream target pSer235/236 S6RP” value ([8]; 1 h treatment) was at least 10 μM. The “effect on pSer240/244 S6RP” value ([8]; 1 h treatment, increasing concentrations) was “minimal effects”, the “concentration up to which AKT phosphorylation at serine 473 is induced” value ([8]; 1 h treatment, decrease at higher concentrations) was “up to 20 μM” and the “apoptosis as measured by PARP cleavage” value ([8]; after CCT128930 treatment (Supplementary Figure 2)) was “increase”. The antitumor effect [9] was “complete growth arrest”, the “body weight nadir, % of the initial body weight” value ([9]; day 15 of treatment) was 94.8% and the “phosphorylation of Ser9 GSK3β” value ([10]; 2 and 6 hours (P<0.001 and P<0.01)) was “significant decreases”. For the same molecule, the “phosphorylation of Ser235/236 S6RP” value ([10]; 2 and 6 hours (P<0.05 and P<0.01)) was “significant decreases”, the “phosphorylation of Thr246 PRAS40” value ([10]; 2 and 6 hours (P<0.05 and P<0.05)) was “significant decreases” and the “Ser473 phosphorylation on AKT” value ([10]; 2 and 6 hours after last dose (P<0.001 and P<0.01)) was “significant increase”. The GI50 [11] was 350 nM.
